From ChEMBL document CHEMBL1148460, “Interaction of cycloSal-pronucleotides with cholinesterases from different origins. A structure-activity relationship” (J Med Chem, 2004) come the findings set out here.

Assay [1] concerns the target Cholinesterase (Homo sapiens, UniProt P06276). The assay is described as follows: Inhibitory activity towards human butyrylcholinesterase. An outline of the steps: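 Modified Rappaport assay following acetylcholine chloride hydrolysis to acetic acid, with m-nitrophenol indicator in phosphate buffer at pH 7.8 and NaCl. The compound is added in DMSO, and the reaction is started with serum (human, mouse or calf). A420 is read at 25 °C at 0 and 5 min. Final inhibitor is 0.1, 0.5, 1, 5, 10, 30 and 50 µM. IC50 is interpolated from ΔE plots in the pseudolinear region.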

The test system of assay [2] is CCRF-CEM. In words: Anti-HIV-1 activity tested in human lymphocytic CEM cells. Type of assay: functional, cell-based.
In assay [3] the target is Acetylcholinesterase (Electrophorus electricus, UniProt O42275). In words: Inhibitory activity towards Electrophorus electricus acetylcholinesterase.
Sequence of Acetylcholinesterase (O42275 whole entry): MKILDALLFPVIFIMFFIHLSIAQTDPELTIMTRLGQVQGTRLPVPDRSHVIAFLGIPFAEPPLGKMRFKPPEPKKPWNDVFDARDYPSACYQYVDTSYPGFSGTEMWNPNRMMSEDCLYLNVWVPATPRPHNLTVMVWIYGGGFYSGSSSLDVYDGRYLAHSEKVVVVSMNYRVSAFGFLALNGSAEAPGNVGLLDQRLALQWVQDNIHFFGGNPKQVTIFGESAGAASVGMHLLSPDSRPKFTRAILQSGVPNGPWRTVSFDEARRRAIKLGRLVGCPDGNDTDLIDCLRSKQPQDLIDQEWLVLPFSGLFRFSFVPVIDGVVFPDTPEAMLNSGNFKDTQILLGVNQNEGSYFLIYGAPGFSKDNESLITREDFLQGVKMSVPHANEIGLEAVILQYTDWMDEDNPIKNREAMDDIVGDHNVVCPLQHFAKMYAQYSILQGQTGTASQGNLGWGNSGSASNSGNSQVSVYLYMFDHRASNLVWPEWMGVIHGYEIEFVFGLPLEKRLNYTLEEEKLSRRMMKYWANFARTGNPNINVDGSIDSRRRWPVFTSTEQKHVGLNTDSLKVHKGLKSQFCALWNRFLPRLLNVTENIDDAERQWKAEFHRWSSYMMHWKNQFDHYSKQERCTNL

Sequence of Cholinesterase (P06276 whole entry): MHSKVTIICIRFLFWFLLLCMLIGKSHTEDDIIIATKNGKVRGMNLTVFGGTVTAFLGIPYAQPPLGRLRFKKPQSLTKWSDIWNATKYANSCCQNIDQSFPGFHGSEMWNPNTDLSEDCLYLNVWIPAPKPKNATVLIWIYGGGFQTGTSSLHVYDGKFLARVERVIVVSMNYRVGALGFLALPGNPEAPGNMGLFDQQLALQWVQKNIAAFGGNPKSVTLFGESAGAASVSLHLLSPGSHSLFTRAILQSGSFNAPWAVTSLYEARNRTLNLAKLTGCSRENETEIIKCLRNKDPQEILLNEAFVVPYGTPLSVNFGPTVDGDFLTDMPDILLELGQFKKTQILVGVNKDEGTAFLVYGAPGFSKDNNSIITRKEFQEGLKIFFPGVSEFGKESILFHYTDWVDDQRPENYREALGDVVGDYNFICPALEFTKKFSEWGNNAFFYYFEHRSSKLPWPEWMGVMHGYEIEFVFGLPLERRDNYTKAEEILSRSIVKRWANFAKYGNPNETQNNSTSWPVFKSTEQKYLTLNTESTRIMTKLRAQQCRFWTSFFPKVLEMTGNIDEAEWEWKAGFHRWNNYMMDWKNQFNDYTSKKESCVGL

For `Cc1cn([C@H]2C=C[C@@H](CO[P@@]3(=O)OCc4cccc(C(C)(C)C)c4O3)O2)c(=O)[nH]c1=O`, the IC50 in assay [1] and in assay [3] was > 50000 nM each time. In assay [2], the EC50 is 130 nM.
As for `Cc1cccc2c1OP(=O)(OC[C@@H]1C[C@@H](F)[C@H](n3cnc4c(N)ncnc43)O1)OC2` (some centres not stated), the values for the IC50 in assay [1] and in assay [3] were 1100 nM and > 50000 nM, respectively.
Consider `O=C1NC(=O)N([C@H]2C[C@H](O)[C@@H](COP3(=O)OCc4cccc(-c5ccccc5)c4O3)O2)C[C@H]1/C=C/Br` (some centres not stated), for which the IC50 in assay [1] and in assay [3] was > 50000 nM in each case.
Consider `Cc1cccc2c1O[P@@](=O)(OC[C@H](CO)OCn1cnc3c(O)nc(N)nc31)OC2`, for which the figures for the IC50 in assay [1] and in assay [3] were 23000 nM and > 50000 nM, respectively.
The corresponding values for `O=C1NC(=O)N([C@H]2C[C@H](O)[C@@H](CO[P@]3(=O)OCc4cccc(-c5ccccc5)c4O3)O2)CC1/C=C/Br` (some centres not stated) are 3700 nM and > 50000 nM.
Regarding `COc1ccc2c(c1)CO[P@](=O)(OC[C@@H]1C=C[C@H](n3cc(C)c(=O)[nH]c3=O)O1)O2`, the IC50 in assay [1] and in assay [3] was > 50000 nM in each case. In assay [2], this molecule showed an EC50 of 43 nM.
Turning to `Cc1ccc2c(c1)COP(=O)(OC[C@@H]1C=C[C@H](n3cc(C)c(=O)[nH]c3=O)O1)O2` (some centres not stated), the IC50 was 4600 nM in assay [1] and > 50000 nM in assay [3].
On to `Cc1cn(C2C=CC(COP3(=O)OCc4cc(CCC(=O)OCc5ccccc5)ccc4O3)O2)c(=O)[nH]c1=O` (configuration not stated), for which the IC50 in assay [1] is 22000 nM; in assay [3], > 50000 nM. For the same molecule, it took 80 nM to reach a half-maximal effect in assay [2] (EC50).
With `Cc1cc(C)c2c(c1)COP(=O)(OCC1C=CC(n3cc(C)c(=O)[nH]c3=O)O1)O2` (configuration not stated), the IC50 was 46000 nM in assay [1] and > 50000 nM in assay [3].
The corresponding values for `Cc1cccc2c1OP(=O)(OC[C@H]1O[C@@H](N3C=NC4C(=O)N=C(N)N=C43)C[C@@H]1O)OC2` (some centres not stated) are > 50000 nM and > 50000 nM.
The corresponding values for `Cc1cccc2c1OP(=O)(OC[C@H]1O[C@@H](n3cc(C)c(=O)[nH]c3=O)C[C@@H]1O)OC2` (some centres not stated) are 36000 nM and > 50000 nM.
Consider `Cc1cccc2c1OP(=O)(OCC1CCC(n3cc(C)c(=O)[nH]c3=O)O1)OC2` (configuration not stated), for which the IC50 in assay [1] is 1000 nM; in assay [3], > 50000 nM. This molecule also yielded an EC50 in assay [2] of 4300 nM.
Consider `Cc1cn(C2C=CC(COP3(=O)OCc4cc(C(C)(C)C)cc(C(C)(C)C)c4O3)O2)c(=O)[nH]c1=O` (configuration not stated), for which the IC50 in assay [1] and in assay [3] was > 50000 nM each time. In assay [2], the midpoint of the response, the EC50, lay at 1100 nM.
For `Cc1cn(C2C=CC(COP3(=O)OCc4cccc(-c5ccccc5)c4O3)O2)c(=O)[nH]c1=O` (configuration not stated), the IC50 in assay [1] is 350 nM; in assay [3], > 50000 nM. Moreover, the midpoint of the response in assay [2], the EC50, lay at 130 nM.
In the case of `Cc1cn(C2C=CC(COP3(=O)OCc4cccc(CCC(=O)OCc5ccccc5)c4O3)O2)c(=O)[nH]c1=O` (configuration not stated), the IC50 in assay [1] was 2800 nM; in assay [3] it was > 50000 nM. The EC50 in assay [2] came out at 150 nM.
Taken in the same sequence, the figures for `Cc1cn(C2C=CC(COP3(=O)Oc4ccccc4C(C(Cl)(Cl)Cl)O3)O2)c(=O)[nH]c1=O` (configuration not stated) were 27000 nM, > 50000 nM and 190 nM.
Taken in the same sequence, the figures for `CCCCC1OP(=O)(OCC2C=CC(n3cc(C)c(=O)[nH]c3=O)O2)Oc2cccc(Cl)c21` (configuration not stated) were 13000 nM, > 50000 nM and 190 nM.
The corresponding values for `Cc1cn(C2C=CC(COP3(=O)OCc4c(ccc5ccccc45)O3)O2)c(=O)[nH]c1=O` (configuration not stated) are 3900 nM, > 50000 nM and 90 nM.
On to `Cc1cccc2c1OP(=O)(OCC1C=CC(n3cnc4c(O)nc(N)nc43)C1)OC2` (configuration not stated), for which the 50% inhibitory concentration (IC50) was 2500 nM in assay [1] and > 50000 nM in assay [3]. The same molecule displayed an EC50 in assay [2] of 470 nM.
`Cc1cn(C2C=CC(COP3(=O)OCc4cc(C(C)(C)C)ccc4O3)O2)c(=O)[nH]c1=O` (configuration not stated): the IC50 was 5600 nM in assay [1] and > 50000 nM in assay [3]. Besides, in assay [2], a half-maximal effect (EC50) was put at 140 nM.
The corresponding values for `Cc1cn([C@H]2C=C[C@@H](COP3(=O)OCc4cccc(C(C)(C)C)c4O3)O2)c(=O)[nH]c1=O` (some centres not stated) are 4200 nM, > 50000 nM and 180 nM.
For `Cc1cn([C@H]2C=C[C@@H](COP3(=O)OCc4ccccc4O3)O2)c(=O)[nH]c1=O` (some centres not stated), the IC50 is 770 nM in assay [1] and > 50000 nM in assay [3].
For the molecule `Cc1cccc2c1OP(=O)(OC[C@@H]1C=C[C@H](n3cc(C)c(=O)[nH]c3=O)O1)OC2` (some centres not stated), the results for the IC50 in assay [1] and in assay [3] were 1200 nM and > 50000 nM, respectively.
Regarding `CCC(C)c1ccc2c(c1)COP(=O)(OCC1C=CC(n3cc(C)c(=O)[nH]c3=O)O1)O2` (configuration not stated), the values for the IC50 in assay [1] and in assay [3] were 3300 nM and > 50000 nM, respectively. In assay [2], this molecule displayed an EC50 of 1900 nM.
Take `CCOC(=O)CC1OP(=O)(OCC2C=CC(n3cc(C)c(=O)[nH]c3=O)O2)Oc2cccc(Cl)c21` (configuration not stated): the IC50 in assay [1] and in assay [3] was > 50000 nM each time. The molecule further had an EC50 in assay [2] of 140 nM.
In the case of `Cc1cn(C2C=CC(COP3(=O)Oc4ccccc4C(CCl)O3)O2)c(=O)[nH]c1=O` (configuration not stated), the IC50 in assay [1] is 3900 nM; in assay [3] it was > 50000 nM. This molecule also displayed an EC50 in assay [2] of 190 nM.
Taken in the same sequence, the figures for `Cc1cn(C2C=CC(COP3(=O)Oc4cccc(Cl)c4C(C)O3)O2)c(=O)[nH]c1=O` (configuration not stated) were 1800 nM, > 50000 nM and 190 nM.
Take `Cc1cccc2c1OP(=O)(OCC1OC(n3cc(C)c(=O)[nH]c3=O)CC1=O)OC2` (configuration not stated): the IC50 in assay [1] and in assay [3] was > 50000 nM each time.
Take `Cc1cn(C2C=CC(COP3(=O)OCc4c(Cl)cccc4O3)O2)c(=O)[nH]c1=O` (configuration not stated): the values for the IC50 in assay [1] and in assay [3] were 570 nM and > 50000 nM, respectively. In assay [2], this molecule showed an EC50 of 90 nM.
The corresponding values for `COC(=O)CCc1ccc2c(c1)COP(=O)(OCC1C=CC(n3cc(C)c(=O)[nH]c3=O)O1)O2` (configuration not stated) are 8800 nM, > 50000 nM and 240 nM.
Taken in the same sequence, the figures for `Cc1cn(C2C=CC(COP3(=O)OCc4ccc5ccccc5c4O3)O2)c(=O)[nH]c1=O` (configuration not stated) were 250 nM, > 50000 nM and 140 nM.
The corresponding values for `COC(=O)CCc1cccc2c1OP(=O)(OCC1C=CC(n3cc(C)c(=O)[nH]c3=O)O1)OC2` (configuration not stated) are 2700 nM, > 50000 nM and 160 nM.
For `Cc1cn(C2C=CC(COP3(=O)OCc4cc5ccccc5cc4O3)O2)c(=O)[nH]c1=O` (configuration not stated), the values for the IC50 in assay [1] and in assay [3] were 410 nM and > 50000 nM, respectively. In addition, a half-maximal effect in assay [2] (EC50) was put at 410 nM.
Consider `Cc1cccc2c1OP(=O)(OCC1CC(O)C(n3cnc4c(N)ncnc43)O1)OC2` (configuration not stated), for which the IC50 in assay [1] is 28000 nM; in assay [3], > 50000 nM.
Regarding `Cc1cn(C2C=CC(COP3(=O)OCc4cc(CCC(=O)OC(C)(C)C)ccc4O3)O2)c(=O)[nH]c1=O` (configuration not stated), the results for the concentration for half-maximal inhibition (IC50) in assay [1] and in assay [3] were 4400 nM and > 50000 nM, respectively. The molecule also gave an EC50 in assay [2] of 180 nM.
In the case of `CCC(C)c1cccc2c1OP(=O)(OCC1C=CC(n3cc(C)c(=O)[nH]c3=O)O1)OC2` (configuration not stated), the IC50 in assay [1] was 2000 nM; in assay [3], > 50000 nM. In assay [2], this molecule returned an EC50 of 80 nM.
Taken in the same sequence, the figures for `Cc1cn(C2C=CC(COP3(=O)OCc4cc(CCC(=O)O)ccc4O3)O2)c(=O)[nH]c1=O` (configuration not stated) were > 50000 nM, > 50000 nM and 140 nM.
Turning to `Cc1cn(C2C=CC(COP3(=O)OCc4cccc(CCC(=O)O)c4O3)O2)c(=O)[nH]c1=O` (configuration not stated), the IC50 in assay [1] and in assay [3] was > 50000 nM in each case. The molecule further gave a half-maximal effective concentration (EC50) in assay [2] of 190 nM.
In the case of `Cc1cn(C2C=CC(COP3(=O)OCc4cc(-c5ccccc5)ccc4O3)O2)c(=O)[nH]c1=O` (configuration not stated), the IC50 in assay [1] is 4400 nM; in assay [3], > 50000 nM. In addition, in assay [2], the response was half-maximal at 400 nM (EC50).
For `Cc1cn(C2C=CC(COP3(=O)Oc4ccccc4C(C(Cl)Cl)O3)O2)c(=O)[nH]c1=O` (configuration not stated), the figures for the IC50 in assay [1] and in assay [3] were 26000 nM and > 50000 nM, respectively. Further, a half-maximal response in assay [2] (EC50) required 160 nM.
Taken in the same sequence, the figures for `Cc1cn(C2C=C[C@@H](CO[P@]3(=O)OCc4cccc(C(C)(C)C)c4O3)O2)c(=O)[nH]c1=O` (single isomer, unassigned) were 2600 nM, > 50000 nM and 600 nM.
On to `COc1ccc2c(c1)CO[P@@](=O)(OC[C@@H]1C=CC(n3cc(C)c(=O)[nH]c3=O)O1)O2` (single isomer, unassigned), for which the IC50 in assay [1] was 1800 nM; in assay [3], > 50000 nM. Further, in assay [2], the response was half-maximal at 500 nM (EC50).
Taken in the same sequence, the figures for `Cc1cccc2c1OP(=O)(OC[C@H]1C=CC(n3cnc4c(NC5CC5)nc(N)nc43)C1)OC2` (single isomer, unassigned) were 1300 nM, > 50000 nM and 700 nM.
